From ChEMBL document CHEMBL4118097, “Selective Inhibitors of Dual Leucine Zipper Kinase (DLK, MAP3K12) with Activity in a Model of Alzheimer's Disease” (J Med Chem, 2017)
Activity calls are given as the source filed them.

Legend:
[1] = molecular target: Protein kinase C zeta type (Homo sapiens) (UniProt Q05513); assay: Inhibition of PKCzeta (unknown origin) at 1 uM by FRET assay relative to control
Mus musculus [2] = assay: In-vivo inhibition of DLK in PS2APP mouse model assessed as reduction in phosphorylated c-jun level in cortical lysate at 15 mg/kg, po administered as single dose after 6 hrs by Western blot analysis relative to control; type: functional
Outline: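 Homozygous PS2APP mice aged 9–10 months got one oral dose of 15 mg/kg as an MCT suspension, or vehicle; n = 7–8 per group. At 6 h: terminal plasma by cardiac puncture under deep anaesthesia, then PBS perfusion. Left cortex frozen at −80 °C and homogenised in 10 volumes RIPA. p-c-Jun read by Western blot with a GAPDH control, compared with vehicle (Dunnett's test).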

[3] = molecular target: Calcium/calmodulin-dependent protein kinase type 1 (Homo sapiens) (UniProt Q14012); assay: Inhibition of recombinant full length His-tagged human CaMK1 expressed in baculovirus expression system at 1 uM by FRET assay relative to control
[4] = molecular target: Tyrosine-protein kinase JAK3 (Homo sapiens) (UniProt P52333); assay: Inhibition of recombinant GST-tagged human JAK3 catalytic domain (781 to 1124 residues) expressed in baculovirus expression system at 1 uM by FRET relative to control
Chain of Tyrosine-protein kinase JAK3 (Homo sapiens) (P52333 whole entry, the tested form may be a part): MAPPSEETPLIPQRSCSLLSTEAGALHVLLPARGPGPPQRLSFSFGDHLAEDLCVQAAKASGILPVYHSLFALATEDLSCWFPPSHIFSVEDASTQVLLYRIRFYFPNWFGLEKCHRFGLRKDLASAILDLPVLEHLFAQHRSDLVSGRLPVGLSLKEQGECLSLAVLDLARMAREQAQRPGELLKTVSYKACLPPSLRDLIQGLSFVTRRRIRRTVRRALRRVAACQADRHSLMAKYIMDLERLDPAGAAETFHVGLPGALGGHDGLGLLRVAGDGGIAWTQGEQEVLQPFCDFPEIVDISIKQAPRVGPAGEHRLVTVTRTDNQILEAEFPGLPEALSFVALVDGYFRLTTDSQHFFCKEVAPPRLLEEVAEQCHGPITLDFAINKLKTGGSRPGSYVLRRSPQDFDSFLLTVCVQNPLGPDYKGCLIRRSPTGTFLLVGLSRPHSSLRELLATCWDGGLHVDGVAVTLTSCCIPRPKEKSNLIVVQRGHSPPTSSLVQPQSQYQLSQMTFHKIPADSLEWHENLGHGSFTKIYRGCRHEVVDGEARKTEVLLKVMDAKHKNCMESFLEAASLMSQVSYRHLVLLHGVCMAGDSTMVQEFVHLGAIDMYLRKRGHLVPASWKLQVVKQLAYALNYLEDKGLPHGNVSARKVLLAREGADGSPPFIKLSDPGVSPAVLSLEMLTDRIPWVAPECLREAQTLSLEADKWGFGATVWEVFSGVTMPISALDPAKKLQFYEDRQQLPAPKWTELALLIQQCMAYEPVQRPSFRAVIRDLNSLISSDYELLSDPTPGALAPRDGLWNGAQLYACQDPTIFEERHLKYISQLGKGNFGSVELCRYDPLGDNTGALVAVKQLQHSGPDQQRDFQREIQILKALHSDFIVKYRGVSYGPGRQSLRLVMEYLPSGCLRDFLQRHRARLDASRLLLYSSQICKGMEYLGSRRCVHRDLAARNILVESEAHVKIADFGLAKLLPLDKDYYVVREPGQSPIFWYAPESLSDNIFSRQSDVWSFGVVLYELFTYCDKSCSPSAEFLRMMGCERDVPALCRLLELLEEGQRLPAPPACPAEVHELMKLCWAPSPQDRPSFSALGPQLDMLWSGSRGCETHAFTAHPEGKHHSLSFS
Outline: (§1)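 Single-point screen at 1 μM compound in a 220-kinase panel run by Life Technologies (SelectScreen). Z′-LYTE format: phosphorylation of a labeled peptide substrate read by FRET. Values are reported as percent inhibition.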

[5] = molecular target: Sphingosine kinase 1 (Homo sapiens) (UniProt Q9NYA1); assay: Inhibition of recombinant full length GST-tagged human SPHK1 expressed in baculovirus expression system at 1 uM by FRET assay relative to control
Chain of Sphingosine kinase 1 (Homo sapiens) (Q9NYA1 whole entry): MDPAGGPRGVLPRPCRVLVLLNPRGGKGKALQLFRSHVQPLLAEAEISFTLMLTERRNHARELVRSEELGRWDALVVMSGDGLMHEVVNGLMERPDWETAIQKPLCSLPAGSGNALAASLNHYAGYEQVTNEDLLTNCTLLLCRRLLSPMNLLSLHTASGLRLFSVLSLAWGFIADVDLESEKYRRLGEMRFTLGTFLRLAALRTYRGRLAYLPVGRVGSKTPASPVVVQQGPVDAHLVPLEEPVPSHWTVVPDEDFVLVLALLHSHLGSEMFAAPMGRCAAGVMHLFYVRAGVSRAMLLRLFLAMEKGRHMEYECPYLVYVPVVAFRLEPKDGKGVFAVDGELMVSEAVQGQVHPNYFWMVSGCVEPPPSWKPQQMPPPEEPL
Outline: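 Single-concentration screen at 1 μM in Life Technologies SelectScreen, across a 220-kinase panel. Z′-LYTE format measures phosphorylation of a labeled peptide by FRET. Results are reported as percent inhibition.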

Mus musculus [6] = assay: In-vivo inhibition of DLK in PS2APP mouse model assessed as reduction in phosphorylated c-jun level in cortical lysate at 50 mg/kg, po administered as single dose after 6 hrs by Western blot analysis; type: functional, organism-based
[7] = molecular target: Ephrin type-A receptor 1 (Homo sapiens) (UniProt P21709); assay: Inhibition of recombinant GST-tagged human EphA1 cytoplasmic domain expressed in baculovirus expression system at 1 uM by FRET assay relative to control; outline: as §1
Chain of Ephrin type-A receptor 1 (Homo sapiens) (P21709 whole entry, the tested form may be a part): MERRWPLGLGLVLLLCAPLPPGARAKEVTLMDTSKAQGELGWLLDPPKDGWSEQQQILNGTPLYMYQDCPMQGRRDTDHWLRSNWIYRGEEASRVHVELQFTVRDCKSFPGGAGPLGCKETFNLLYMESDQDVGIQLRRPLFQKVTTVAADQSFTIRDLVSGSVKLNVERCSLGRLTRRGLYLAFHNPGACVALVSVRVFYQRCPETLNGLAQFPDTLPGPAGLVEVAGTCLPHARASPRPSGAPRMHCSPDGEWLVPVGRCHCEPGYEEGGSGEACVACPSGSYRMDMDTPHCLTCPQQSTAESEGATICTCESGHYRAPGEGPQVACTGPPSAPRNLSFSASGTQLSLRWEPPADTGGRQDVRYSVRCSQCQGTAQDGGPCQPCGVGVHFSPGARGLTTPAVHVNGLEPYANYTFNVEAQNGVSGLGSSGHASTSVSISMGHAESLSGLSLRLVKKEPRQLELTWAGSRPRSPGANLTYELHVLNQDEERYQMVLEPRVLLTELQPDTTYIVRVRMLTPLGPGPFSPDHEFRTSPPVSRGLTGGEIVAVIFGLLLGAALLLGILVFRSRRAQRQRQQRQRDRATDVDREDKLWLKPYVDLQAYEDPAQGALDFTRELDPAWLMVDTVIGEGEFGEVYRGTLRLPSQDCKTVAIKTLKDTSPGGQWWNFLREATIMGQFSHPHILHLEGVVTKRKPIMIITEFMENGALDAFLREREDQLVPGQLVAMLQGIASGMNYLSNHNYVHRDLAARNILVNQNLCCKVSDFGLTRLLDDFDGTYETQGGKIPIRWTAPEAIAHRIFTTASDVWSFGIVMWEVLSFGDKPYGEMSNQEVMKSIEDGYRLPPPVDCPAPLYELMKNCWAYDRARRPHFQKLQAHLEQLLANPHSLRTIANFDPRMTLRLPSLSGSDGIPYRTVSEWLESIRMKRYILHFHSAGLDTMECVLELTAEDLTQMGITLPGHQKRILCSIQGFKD

[8] = molecular target: Serine/threonine-protein kinase PAK 4 (Homo sapiens, UniProt O96013); assay: Inhibition of recombinant GST-tagged human PAK4 catalytic domain expressed in baculovirus expression system by FRET assay
[9] = molecular target: Death-associated protein kinase 3 (Homo sapiens) (UniProt O43293); assay: Inhibition of recombinant full length GST-tagged human ZIPK expressed in baculovirus expression system at 1 uM by FRET assay relative to control
Mus musculus [10] = assay: Down regulation of phosphorylated MKK4 level in cortical lysate of PS2APP mouse model at 15 to 50 mg/kg, po administered as single dose after 6 hrs by Western blot analysis; type: functional, organism-based
Mus musculus [11] = assay: In-vivo inhibition of DLK in PS2APP mouse model assessed as reduction in phosphorylated c-jun level in cortical lysate at 15 mg/kg, po administered as single dose after 6 hrs by Western blot analysis; type: functional, organism-based
[12] = molecular target: Serine/threonine-protein kinase Nek9 (Homo sapiens) (UniProt Q8TD19); assay: Inhibition of recombinant full length GST-tagged human NEK9 catalytic domain expressed in baculovirus expression system at 1 uM by FRET assay relative to control
[13] = molecular target: Serine/threonine-protein kinase 16 (Homo sapiens, UniProt O75716); assay: Inhibition of recombinant full length His-tagged human STK16 expressed in baculovirus expression system by FRET assay
Mus musculus [14] = assay: Down regulation of phosphorylated JNK level in cortical lysate of PS2APP mouse model at 15 to 50 mg/kg, po administered as single dose after 6 hrs by Western blot analysis; type: functional, organism-based
[15] = molecular target: Nicotinic acetylcholine receptor alpha-1/beta-1/delta/epsilon (Homo sapiens) (UniProt P02708+P11230+Q07001+Q04844); assay: Binding affinity to (alpha1)2beta1deltaepsilon nAChR (unknown origin) receptor at 10 uM relative to control; type: protein-complex assay
Outline: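 Broad radioligand-binding and enzyme screening panel covering 42 targets (biogenic amine and neuropeptide receptors, ion channels, neurotransmitter transporters, acetylcholinesterase). Single test concentration of 10 μM. Results expressed as binding relative to control, with a hit defined as >50% of control.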

[16] = molecular target: Macrophage colony-stimulating factor 1 receptor (Homo sapiens, UniProt P07333); assay: Inhibition of recombinant His-tagged human CSF1R cytoplasmic domain (538 to 910 residues) expressed in baculovirus expression system by FRET assay
Chain of Macrophage colony-stimulating factor 1 receptor (P07333 whole entry, the tested form may be a part, canonical isoform): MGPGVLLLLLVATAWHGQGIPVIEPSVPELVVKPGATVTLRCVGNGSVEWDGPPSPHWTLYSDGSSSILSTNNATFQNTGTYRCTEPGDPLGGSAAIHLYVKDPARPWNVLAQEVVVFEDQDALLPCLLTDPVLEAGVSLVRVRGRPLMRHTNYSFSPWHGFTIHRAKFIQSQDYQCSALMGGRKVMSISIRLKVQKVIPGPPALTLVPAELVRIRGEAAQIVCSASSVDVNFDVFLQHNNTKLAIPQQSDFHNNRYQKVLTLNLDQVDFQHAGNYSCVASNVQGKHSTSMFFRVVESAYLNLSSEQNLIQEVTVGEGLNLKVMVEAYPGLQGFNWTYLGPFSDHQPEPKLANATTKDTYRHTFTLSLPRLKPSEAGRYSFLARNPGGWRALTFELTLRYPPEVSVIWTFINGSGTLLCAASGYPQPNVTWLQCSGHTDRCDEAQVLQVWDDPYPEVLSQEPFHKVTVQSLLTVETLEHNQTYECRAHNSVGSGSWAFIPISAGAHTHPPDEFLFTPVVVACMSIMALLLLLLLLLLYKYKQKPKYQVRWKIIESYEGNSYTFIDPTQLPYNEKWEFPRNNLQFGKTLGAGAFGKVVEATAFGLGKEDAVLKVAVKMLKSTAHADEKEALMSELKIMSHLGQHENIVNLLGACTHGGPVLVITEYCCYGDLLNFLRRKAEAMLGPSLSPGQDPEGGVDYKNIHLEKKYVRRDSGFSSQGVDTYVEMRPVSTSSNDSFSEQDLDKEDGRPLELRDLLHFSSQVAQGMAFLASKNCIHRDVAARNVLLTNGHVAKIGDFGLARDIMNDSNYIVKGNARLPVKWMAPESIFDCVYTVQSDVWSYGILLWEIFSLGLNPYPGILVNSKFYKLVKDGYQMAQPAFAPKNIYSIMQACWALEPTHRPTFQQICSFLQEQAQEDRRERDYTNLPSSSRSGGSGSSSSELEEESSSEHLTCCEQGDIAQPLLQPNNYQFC

[17] = molecular target: Casein kinase I isoform gamma-2 (Homo sapiens) (UniProt P78368); assay: Inhibition of CK1gamma2 (unknown origin) at 1 uM by FRET assay relative to control
[18] = molecular target: Tyrosine-protein kinase receptor UFO (Homo sapiens, UniProt P30530); assay: Inhibition of recombinant His-tagged human AXL (473 to end residues) cytoplasmic domain expressed in insect cells by FRET assay
[19] = molecular target: Phosphatidylinositol 4,5-bisphosphate 3-kinase catalytic subunit gamma isoform (Homo sapiens) (UniProt P48736); assay: Inhibition of recombinant full length His-tagged human PI3KG at 1 uM by FRET assay relative to control
[20] = molecular target: Serine/threonine-protein kinase PAK 1 (Homo sapiens) (UniProt Q13153); assay: Inhibition of recombinant full length GST-tagged human PAK1 expressed in baculovirus expression system at 1 uM by FRET assay relative to control
Chain of Serine/threonine-protein kinase PAK 1 (Homo sapiens) (Q13153 whole entry, the tested form may be a part): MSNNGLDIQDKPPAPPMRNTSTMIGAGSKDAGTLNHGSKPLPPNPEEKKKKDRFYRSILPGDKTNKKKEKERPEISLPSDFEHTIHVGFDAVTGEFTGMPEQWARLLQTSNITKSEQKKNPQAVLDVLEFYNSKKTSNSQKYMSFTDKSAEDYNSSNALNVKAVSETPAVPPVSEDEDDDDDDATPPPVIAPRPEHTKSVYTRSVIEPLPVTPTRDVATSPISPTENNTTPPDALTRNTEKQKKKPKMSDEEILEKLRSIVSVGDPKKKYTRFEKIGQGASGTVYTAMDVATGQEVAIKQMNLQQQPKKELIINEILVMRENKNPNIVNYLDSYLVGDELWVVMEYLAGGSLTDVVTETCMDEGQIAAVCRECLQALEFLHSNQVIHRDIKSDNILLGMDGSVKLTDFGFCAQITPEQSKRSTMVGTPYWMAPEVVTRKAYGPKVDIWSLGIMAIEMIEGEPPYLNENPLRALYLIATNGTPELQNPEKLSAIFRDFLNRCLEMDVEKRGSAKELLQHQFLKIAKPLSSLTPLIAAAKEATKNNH

Ephrin type-A receptor 7 = Ephrin type-A receptor 7 (Homo sapiens, UniProt Q15375); assay: Inhibition of recombinant GST-tagged human EphA7 cytoplasmic domain expressed in baculovirus expression system by FRET assay
Chain of Ephrin type-A receptor 7 (Q15375 whole entry, the tested form may be a part): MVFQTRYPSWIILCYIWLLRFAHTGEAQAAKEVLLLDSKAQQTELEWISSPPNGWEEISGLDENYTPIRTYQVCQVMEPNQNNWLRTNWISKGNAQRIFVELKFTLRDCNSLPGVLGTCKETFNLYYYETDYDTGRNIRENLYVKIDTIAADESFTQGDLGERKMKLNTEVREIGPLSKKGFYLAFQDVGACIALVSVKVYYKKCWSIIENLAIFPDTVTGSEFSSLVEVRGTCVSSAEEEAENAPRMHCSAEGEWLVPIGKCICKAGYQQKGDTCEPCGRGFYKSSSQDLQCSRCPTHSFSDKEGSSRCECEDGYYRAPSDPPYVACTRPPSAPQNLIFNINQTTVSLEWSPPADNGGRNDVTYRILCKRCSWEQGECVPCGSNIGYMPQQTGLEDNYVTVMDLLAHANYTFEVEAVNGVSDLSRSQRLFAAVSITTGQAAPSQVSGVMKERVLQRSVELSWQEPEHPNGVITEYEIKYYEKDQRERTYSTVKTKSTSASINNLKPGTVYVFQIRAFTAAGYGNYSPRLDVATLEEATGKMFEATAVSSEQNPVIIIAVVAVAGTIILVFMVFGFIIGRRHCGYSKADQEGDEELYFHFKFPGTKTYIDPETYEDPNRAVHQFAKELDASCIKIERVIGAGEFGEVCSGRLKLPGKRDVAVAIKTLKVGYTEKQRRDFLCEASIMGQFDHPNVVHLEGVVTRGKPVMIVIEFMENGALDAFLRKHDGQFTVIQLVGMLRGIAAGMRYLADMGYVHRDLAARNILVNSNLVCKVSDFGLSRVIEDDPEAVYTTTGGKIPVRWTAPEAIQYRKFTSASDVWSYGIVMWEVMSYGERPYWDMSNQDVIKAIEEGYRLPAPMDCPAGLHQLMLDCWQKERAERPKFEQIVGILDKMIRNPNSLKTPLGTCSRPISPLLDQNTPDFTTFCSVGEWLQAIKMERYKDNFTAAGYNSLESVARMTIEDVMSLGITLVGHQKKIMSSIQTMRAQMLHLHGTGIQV

Structure (SMILES): CC(C)n1nc(-c2cnc(N)c(OC(F)(F)F)c2)cc1[C@H]1[C@@H]2CN(C3COC3)C[C@@H]21
- inhibition [1]: 5.9%
- inhibition in vivo at 15 mg/kg (Mus musculus [2]): 42%
- inhibition [3]: -5.9%
- inhibition [4]: 21.9%
- inhibition [5]: -0.2%
- inhibition (Mus musculus [6]): Active
- inhibition [7]: 13.5%
- IC50 [8]: 673 nM
- inhibition [9]: 3.5%
- Activity (Mus musculus [10]): Active
- inhibition (Mus musculus [11]): Active
- inhibition [12]: -3.4%
- IC50 [13]: 1520 nM
- Activity (Mus musculus [14]): Active
- Activity [15]: > 50%

Structure (SMILES): Nc1ncc(-c2cc([C@H]3[C@@H]4CN(C5COC5)C[C@@H]43)n(CC3CC3)n2)cc1C(F)(F)F
- IC50 [16]: 1220 nM
- inhibition [17]: 7.1%
- IC50 [18]: 448 nM
- inhibition [4]: 24.6%
- inhibition [19]: 12.4%
- inhibition [5]: -3.3%
- inhibition [7]: 30.8%
- inhibition [20]: 0.7%
- IC50 (Ephrin type-A receptor 7): 665 nM
- Activity [15]: > 50%
